Data published in article PMC2913304 (Pharmaceutical research, 2008).
Like-named read-outs stand apart in the source and are kept apart here. Non-standard residues stand in square brackets, D forms with d. Residues, ends and D or L forms follow the SMILES beside them. Sar = CNCC(=O)O

Experiments:
[1] = tested on: SKPT cells; test: Effect of potential inhibitors on apical uptake of carnosine; type: in vitro ADME, rat; conditions: 15-min uptake, apical pH 6.0; for reduction of apical uptake of carnosine: inhibitor 1 and 2 mM
Procedure, shortened: (§1)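 Measured 15-min uptake at 37°C of [3H]substrate (with [14C]mannitol correction) from the apical or basolateral side, co-incubated with or without test compounds (PEPT2 and PHT1 substrates, unlabelled substrate, a cephalosporin). Apical buffer was pH 6.0 and basolateral pH 7.4. Test compounds were 1 mM for basolateral uptake. Results were compared with control by ANOVA and Dunnett's test. n=3–6.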

[2] = tested on: SKPT cells; test: Effect of potential inhibitors on basolateral uptake of carnosine; type: in vitro ADME, rat; conditions: inhibitor 1 mM; 15-min uptake, basolateral pH 7.4
Procedure, shortened: as §1

[3] = tested on: SKPT cells; conditions: cited from earlier work
[4] = tested on: SKPT cells; test: Carnosine intracellular accumulation; type: in vitro ADME, rat
Procedure, shortened: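 Rat kidney proximal tubule cells (SV40-transformed) grown on collagen-coated filter inserts and used 4 days after seeding, with no antibiotics for the final 24 h and monolayer resistance checked. Cells were preincubated 10 min at 37°C with apical pH 6.0 and basolateral pH 7.4 buffer. 10 µM [3H]substrate plus [14C]mannitol was added to one side, 37°C timed incubations. Cells washed with ice-cold buffer, solubilised (NaOH/SDS), counted. Values normalised to protein and mannitol-corrected. Concentration ratio used intracellular volume from 3-O-methyl-D-glucose uptake (1–10 mM, 300 min, phloridzin). n=3–5.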

[5] = Carnosine transepithelial transport across SKPT cell monolayers; type: in vitro ADME, rat; conditions: rat, basolateral-to-apical transcellular flux relative to apical-to-basolateral flux, 10 µM carnosine
Procedure, shortened: (§2)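 Filter-grown SKPT monolayers with apical pH 6.0 (MES/Tris) and basolateral pH 7.4 (HEPES/Tris) buffers at 37°C. 10 µM [3H]substrate with [14C]mannitol was placed in the apical or basolateral donor side. Receiver aliquots were taken over time for scintillation counting. Paracellular flux was corrected with mannitol, and clearances were obtained from flux relative to the 10 µM donor concentration. n=3–5.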

[6] = tested on: SKPT cells; test: as above; type: in vitro ADME, rat; conditions: 10 µM in donor compartment, slope of transport vs time
Procedure, shortened: as §2

[7] = tested on: SKPT cells; test: Efflux studies after 2 hr apical preloading of SKPT monolayers; type: in vitro ADME, rat
Procedure, shortened: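 Monolayers loaded apically with 10 µM [3H]substrate and [14C]mannitol for 2 h at 37°C, then washed four times with ice-cold buffer. Substrate-free buffer was added to both sides (apical pH 6.0, basolateral pH 7.4) at 37°C. Apical (100 µl) and basolateral (300 µl) samples were taken at set times and replaced. Radioactivity is expressed as percent of cell content after loading. n=3–5.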

[8] = tested on: SKPT cells; test: Cellular compartment model: influx and efflux clearances of carnosine; type: in vitro ADME, rat
Procedure, shortened: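 A three-compartment (apical, cellular, basolateral) mass-balance model gave influx and efflux clearances (µl/min/mg protein). Transepithelial clearances came from 10 µM donor flux experiments. Each influx clearance equals the transcellular clearance divided by the steady-state fraction effluxed to the opposite compartment. These fractions came from efflux studies after 2 h apical loading.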

[9] = tested on: SKPT cells; test: Proton; type: in vitro ADME, rat; conditions: 15-min uptake, 10 µM, donor pH 5.5 to 7.4, basolateral pH 7.4
Procedure, shortened: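 The donor-side pH was varied from 5.5 to 7.4 while the opposite side was held at pH 7.4 (apical uptake) or pH 6.0 (basolateral uptake). Uptake of 10 µM [3H]substrate was measured over 15 min at 37°C. Values were compared with pH 7.4 by ANOVA and Dunnett's test. n=3–6.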

[10] = target: T1, PEPT2 (Rattus norvegicus, UniProt Q63424); test: Concentration-dependent apical uptake of carnosine; type: in vitro ADME; conditions: 1–500 µM carnosine, 15-min uptake, pH 6.0
T1 sequence (Q63424 1-729): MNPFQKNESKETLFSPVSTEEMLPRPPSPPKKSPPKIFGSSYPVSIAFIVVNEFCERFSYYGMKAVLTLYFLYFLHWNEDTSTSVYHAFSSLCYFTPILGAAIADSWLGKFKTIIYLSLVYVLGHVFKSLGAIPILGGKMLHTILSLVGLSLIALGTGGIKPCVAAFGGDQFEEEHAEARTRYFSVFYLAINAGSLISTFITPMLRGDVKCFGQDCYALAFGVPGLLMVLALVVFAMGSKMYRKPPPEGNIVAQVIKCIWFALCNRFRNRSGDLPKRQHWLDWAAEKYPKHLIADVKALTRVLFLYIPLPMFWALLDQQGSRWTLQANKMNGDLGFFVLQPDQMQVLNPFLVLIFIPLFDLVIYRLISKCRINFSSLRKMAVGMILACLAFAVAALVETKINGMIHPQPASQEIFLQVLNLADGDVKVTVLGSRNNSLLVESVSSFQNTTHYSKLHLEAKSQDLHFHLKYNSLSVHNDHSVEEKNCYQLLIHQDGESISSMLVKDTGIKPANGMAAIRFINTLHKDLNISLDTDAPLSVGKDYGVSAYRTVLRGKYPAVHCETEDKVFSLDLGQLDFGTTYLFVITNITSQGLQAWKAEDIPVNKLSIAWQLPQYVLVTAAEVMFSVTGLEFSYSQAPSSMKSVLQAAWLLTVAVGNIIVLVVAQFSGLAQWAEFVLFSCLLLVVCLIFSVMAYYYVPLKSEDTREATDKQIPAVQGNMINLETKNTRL

[11] = tested on: basolateral transporter; test: Concentration-dependent basolateral uptake of carnosine; type: in vitro ADME, rat
[12] = tested on: SKPT cells; test: Substrate stability studies in SKPT compartments; type: in vitro ADME, rat
Procedure, shortened: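 10 µM [3H]substrate applied apically or basolaterally (apical pH 6.0, basolateral pH 7.4) for 5–300 min at 37°C. Donor and receiver media were collected. Cells were washed, sonicated in water, extracted with an equal volume of acetonitrile, and centrifuged at 14,000 g for 10 min at 4°C. Reversed-phase C18 HPLC used isocratic 0.1 M NaH2PO4/0.075% heptafluorobutyric acid at 1 ml/min. Stability was taken from recovery and histidine appearance. n=3.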

[13] = pKa and fractional ionization of carnosine; type: physicochemical
[14] = tested on: rat choroid plexus primary cell cultures; conditions: cited from earlier work
[15] = target: T1, PEPT2; conditions: read-out: Km, PEPT2-mediated uptake; rat choroid plexus whole tissue; cited from earlier work
[16] = target: T1, PEPT2; conditions: read-out: Km, PEPT2-mediated uptake; rat neonatal astrocytes; cited from earlier work
[17] = substrate: NCCC(=O)N[C@@H](Cc1cnc[nH]1)C(=O)O; test: Concentration-dependent apical uptake of carnosine; type: in vitro ADME, rat; conditions: other: 1–500 µM carnosine, 15-min uptake, pH 6.0, 37.0 °C
[18] = at 60 min, after 2 hr apical preloading with 10 µM
[19] = single exponential fit of efflux-time profile

CN(CC(=O)O)C(=O)CN [GlySar, glycylsarcosine] (H-Gly-[Sar]-OH)
reduction of apical uptake of carnosine [1]: 90%
reduction of basolateral uptake of carnosine [2]: 90–99%
apical uptake relative to basolateral uptake ([3]; ref 37): about 5 ×
apical uptake relative to basolateral uptake ([3]; ref 38): about 3.5 ×
apical-to-basolateral transepithelial flux higher than reverse flux ([3]; ref 38): 28%

NCCC(=O)N[C@@H](Cc1cnc[nH]1)C(=O)O [carnosine, β-alanyl-L-histidine]
time over which uptake was linear, apical surface ([4]; 10 µM carnosine): 60 min
time over which uptake was linear, basolateral surface ([4]; 10 µM carnosine): 30 min
basolateral uptake plateau value ([4]; 10 µM carnosine introduced from basolateral compartment): 15 pmol/mg protein
apical uptake plateau value ([4]; 10 µM carnosine, at 180–300 min): approximately 220 pmol/mg protein
intracellular to extracellular concentration ratio, basolateral introduction ([4]; 10 µM extracellular): 0.8
intracellular to extracellular concentration ratio, apical introduction ([4]; 10 µM extracellular, intracellular volume 2.0 µl/mg protein): 11
efflux ratio at 10 µM [5]: ~2
A-to-B transepithelial rate [6]: 1.99 pmol/min/mg protein
B-to-A transepithelial rate [6]: 3.74 pmol/min/mg protein
cell-to-apical efflux relative to cell-to-basolateral efflux ([7]; SKPT cells): about 10 times
carnosine effluxed from cell to apical compartment [7, 18]: about 40%
carnosine effluxed from cell to basolateral compartment [7, 18]: about 4%
fefflux.A (fraction effluxed to apical compartment at steady state) ([7]; single exponential fit): 0.66
fefflux.B (fraction effluxed to basolateral compartment at steady state) ([7]; single exponential fit): 0.047
carnosine effluxed from cellular to apical compartment at steady state [7, 19]: 66%
carnosine effluxed to basolateral compartment at steady state [7, 19]: 4.7%
CLBC/CLCA ratio [8]: 0.8
CLBC/CLCB ratio [8]: 32
CLCB/CLAC ratio [8]: 0.004
pH of maximal apical uptake [9]: 6.5
reduction of apical uptake of carnosine [1]: 96%
reduction of basolateral uptake of carnosine [2]: 90–99%
Vmax, apical membrane uptake [10]: 659±27 pmol/mg/15min
Vmax, basolateral membrane uptake ([11]; 1–500 µM carnosine, 15-min uptake, pH 7.4): 27.4±1.3 pmol/mg/15min
lower affinity of basolateral transporter compared to apical transporter ([11]; Km comparison): 2 fold
lower capacity of basolateral transporter compared to apical transporter ([11]; Vmax comparison): 24 fold
stability in donor compartment ([12]; apical or basolateral donor side, up to 300 min of incubation): remained intact
intact in intracellular compartment at 60 min ([12]; intracellular compartment, 60 min): about 87%
intact in intracellular compartment at 300 min ([12]; intracellular compartment, 300 min): 81%
intact in intracellular compartment, first 15 min ([12]; intracellular compartment, first 15 min of incubation): > 94%
ionized (NH3+) at pH 5.5 ([13]; pH 5.5): 95%
ionized (NH3+) at pH 6.5 ([13]; pH 6.5): 65%
ionized (NH3+) at pH 7.4 ([13]; pH 7.4): 15–20%
apical efflux relative to basolateral efflux [14]: about 4 times
intracellular to extracellular concentration ratio [14]: approximately 135
Km [15]: 39 µM
Km [16]: 43 µM

CC1=C(C(=O)O)N2C(=O)[C@@H](NC(=O)[C@H](N)c3ccc(O)cc3)[C@H]2SC1 [cefadroxil]
reduction of basolateral uptake of carnosine [2]: 90–99%

N[C@@H](Cc1c[nH]cn1)C(=O)O [histidine, L-histidine]
effect on apical uptake of carnosine ([1]; inhibitor 1, 2 and 5 mM): unaffected
effect on basolateral uptake of carnosine [2]: unaffected

B1: PEPT2 (Rattus norvegicus) (protein)
chain: MNPFQKNESKETLFSPVSTEEMLPRPPSPPKKSPPKIFGSSYPVSIAFIVVNEFCERFSYYGMKAVLTLYFLYFLHWNEDTSTSVYHAFSSLCYFTPILGAAIADSWLGKFKTIIYLSLVYVLGHVFKSLGAIPILGGKMLHTILSLVGLSLIALGTGGIKPCVAAFGGDQFEEEHAEARTRYFSVFYLAINAGSLISTFITPMLRGDVKCFGQDCYALAFGVPGLLMVLALVVFAMGSKMYRKPPPEGNIVAQVIKCIWFALCNRFRNRSGDLPKRQHWLDWAAEKYPKHLIADVKALTRVLFLYIPLPMFWALLDQQGSRWTLQANKMNGDLGFFVLQPDQMQVLNPFLVLIFIPLFDLVIYRLISKCRINFSSLRKMAVGMILACLAFAVAALVETKINGMIHPQPASQEIFLQVLNLADGDVKVTVLGSRNNSLLVESVSSFQNTTHYSKLHLEAKSQDLHFHLKYNSLSVHNDHSVEEKNCYQLLIHQDGESISSMLVKDTGIKPANGMAAIRFINTLHKDLNISLDTDAPLSVGKDYGVSAYRTVLRGKYPAVHCETEDKVFSLDLGQLDFGTTYLFVITNITSQGLQAWKAEDIPVNKLSIAWQLPQYVLVTAAEVMFSVTGLEFSYSQAPSSMKSVLQAAWLLTVAVGNIIVLVVAQFSGLAQWAEFVLFSCLLLVVCLIFSVMAYYYVPLKSEDTREATDKQIPAVQGNMINLETKNTRL
Km [17]: 49 ± 8 µM
